Test results reported in PMC9279635 (Acta Pharmaceutica Sinica. B, 2021).

Legend:
DDR1 = DDR1 (Homo sapiens, UniProt Q08345); experiment: ELISA kinase assay, DDR1; format: biochemical
Flt-3 = target: T1, Flt-3 (Homo sapiens, UniProt P36888); experiment: ELISA kinase assay, Flt-3; format: biochemical; details: for inhibition at 0.01 µM: read-out: Flt-3 inhibition @10 nmol/L
T1 sequence (P36888 27-993): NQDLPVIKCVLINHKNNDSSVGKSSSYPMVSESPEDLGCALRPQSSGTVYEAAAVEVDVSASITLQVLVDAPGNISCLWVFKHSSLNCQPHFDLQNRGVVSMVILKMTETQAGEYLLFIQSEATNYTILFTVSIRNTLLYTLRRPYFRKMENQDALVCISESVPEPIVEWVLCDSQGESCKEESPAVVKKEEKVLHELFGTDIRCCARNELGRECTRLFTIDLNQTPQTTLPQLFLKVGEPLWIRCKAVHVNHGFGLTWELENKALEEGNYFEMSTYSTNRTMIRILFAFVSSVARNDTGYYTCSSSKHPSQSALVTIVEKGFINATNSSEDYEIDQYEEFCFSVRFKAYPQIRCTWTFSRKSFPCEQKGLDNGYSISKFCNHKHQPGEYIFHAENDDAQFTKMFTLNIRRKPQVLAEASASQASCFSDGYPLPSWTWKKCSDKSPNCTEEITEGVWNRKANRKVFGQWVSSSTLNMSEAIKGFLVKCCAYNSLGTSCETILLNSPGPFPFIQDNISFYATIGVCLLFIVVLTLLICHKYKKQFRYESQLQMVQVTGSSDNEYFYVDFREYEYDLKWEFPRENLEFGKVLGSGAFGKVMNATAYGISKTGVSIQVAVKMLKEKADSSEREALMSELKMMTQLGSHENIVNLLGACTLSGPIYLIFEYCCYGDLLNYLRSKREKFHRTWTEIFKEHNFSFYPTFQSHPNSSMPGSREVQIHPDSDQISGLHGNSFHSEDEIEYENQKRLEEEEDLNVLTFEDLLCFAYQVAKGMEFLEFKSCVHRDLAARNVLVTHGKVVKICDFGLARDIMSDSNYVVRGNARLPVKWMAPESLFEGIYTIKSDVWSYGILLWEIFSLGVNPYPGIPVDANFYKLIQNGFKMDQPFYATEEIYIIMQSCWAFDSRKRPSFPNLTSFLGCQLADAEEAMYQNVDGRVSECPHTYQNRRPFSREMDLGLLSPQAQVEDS

KDR = KDR (Homo sapiens, UniProt P35968); experiment: ELISA kinase assay, KDR; format: biochemical; details: for inhibition at 0.1 µM: read-out: KDR inhibition @100 nmol/L
ABL = ABL (Homo sapiens, UniProt P00519); experiment: Kinase selectivity test, ABL; format: biochemical; details: 10 nmol/L
[1] = system: DDR2 phosphorylation in MRC-5; experiment: DDR2 phosphorylation in TGF-β stimulated MRC-5; format: cell-based; details: 1 μmol/L, MRC-5, 24 h TGF-β stimulation
How it was run: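 Confluent MRC-5 fibroblasts are stimulated with TGF-β (5 ng/mL) and treated with a range of test compound concentrations for 24 h. Western blots are probed for phospho-DDR2, fibronectin, α-SMA, with GAPDH as loading control.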

DDR2 = target: T2, DDR2 (Homo sapiens, UniProt Q16832); experiment: ELISA kinase assay, DDR2; format: biochemical; details: DDR2 IC50, two separate experiments
T2 sequence (Q16832 22-855): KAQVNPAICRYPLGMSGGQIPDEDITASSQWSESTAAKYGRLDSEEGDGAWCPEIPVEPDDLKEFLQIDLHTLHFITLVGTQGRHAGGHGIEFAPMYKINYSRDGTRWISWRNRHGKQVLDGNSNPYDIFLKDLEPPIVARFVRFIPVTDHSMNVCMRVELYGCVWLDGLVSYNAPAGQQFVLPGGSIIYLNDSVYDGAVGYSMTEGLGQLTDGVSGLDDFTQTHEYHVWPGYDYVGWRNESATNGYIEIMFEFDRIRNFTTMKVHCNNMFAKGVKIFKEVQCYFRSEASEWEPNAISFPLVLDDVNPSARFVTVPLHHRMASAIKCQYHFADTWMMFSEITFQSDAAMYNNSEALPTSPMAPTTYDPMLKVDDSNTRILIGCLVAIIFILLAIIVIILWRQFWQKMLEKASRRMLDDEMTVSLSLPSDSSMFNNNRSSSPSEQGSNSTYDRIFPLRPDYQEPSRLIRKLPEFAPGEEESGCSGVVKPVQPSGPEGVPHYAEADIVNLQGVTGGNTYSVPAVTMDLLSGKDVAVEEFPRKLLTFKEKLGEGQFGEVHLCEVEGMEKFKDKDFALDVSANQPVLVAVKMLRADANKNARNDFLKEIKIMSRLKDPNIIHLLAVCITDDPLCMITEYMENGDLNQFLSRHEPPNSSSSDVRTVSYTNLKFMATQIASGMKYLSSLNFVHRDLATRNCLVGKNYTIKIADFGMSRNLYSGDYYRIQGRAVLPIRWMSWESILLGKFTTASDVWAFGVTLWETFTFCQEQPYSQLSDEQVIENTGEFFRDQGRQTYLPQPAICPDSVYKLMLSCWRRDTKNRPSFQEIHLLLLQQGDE

[2] = system: bleomycin-induced pulmonary fibrosis; experiment: BLM induced mouse lung fibrosis; format: in vivo, mice (C57BL/6)
How it was run: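 Bleomycin (1.7 U/kg) or saline is given intratracheally to mice. After 7 days, test compound is dosed once daily for 21 days (n = 6–9/group). Body weight is tracked over the period. On day 21, lung sections are stained with H&E, F4/80, Masson and COL-1, and H&E and Masson sections are scored. Data are mean ± SEM, analysed by one-way ANOVA with Fisher's LSD.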

RET = RET (Homo sapiens, UniProt P07949); experiment: ELISA kinase assay, RET; format: biochemical; details: read-out: RET inhibition @10 nmol/L
Sequence of RET (P07949 29-1114): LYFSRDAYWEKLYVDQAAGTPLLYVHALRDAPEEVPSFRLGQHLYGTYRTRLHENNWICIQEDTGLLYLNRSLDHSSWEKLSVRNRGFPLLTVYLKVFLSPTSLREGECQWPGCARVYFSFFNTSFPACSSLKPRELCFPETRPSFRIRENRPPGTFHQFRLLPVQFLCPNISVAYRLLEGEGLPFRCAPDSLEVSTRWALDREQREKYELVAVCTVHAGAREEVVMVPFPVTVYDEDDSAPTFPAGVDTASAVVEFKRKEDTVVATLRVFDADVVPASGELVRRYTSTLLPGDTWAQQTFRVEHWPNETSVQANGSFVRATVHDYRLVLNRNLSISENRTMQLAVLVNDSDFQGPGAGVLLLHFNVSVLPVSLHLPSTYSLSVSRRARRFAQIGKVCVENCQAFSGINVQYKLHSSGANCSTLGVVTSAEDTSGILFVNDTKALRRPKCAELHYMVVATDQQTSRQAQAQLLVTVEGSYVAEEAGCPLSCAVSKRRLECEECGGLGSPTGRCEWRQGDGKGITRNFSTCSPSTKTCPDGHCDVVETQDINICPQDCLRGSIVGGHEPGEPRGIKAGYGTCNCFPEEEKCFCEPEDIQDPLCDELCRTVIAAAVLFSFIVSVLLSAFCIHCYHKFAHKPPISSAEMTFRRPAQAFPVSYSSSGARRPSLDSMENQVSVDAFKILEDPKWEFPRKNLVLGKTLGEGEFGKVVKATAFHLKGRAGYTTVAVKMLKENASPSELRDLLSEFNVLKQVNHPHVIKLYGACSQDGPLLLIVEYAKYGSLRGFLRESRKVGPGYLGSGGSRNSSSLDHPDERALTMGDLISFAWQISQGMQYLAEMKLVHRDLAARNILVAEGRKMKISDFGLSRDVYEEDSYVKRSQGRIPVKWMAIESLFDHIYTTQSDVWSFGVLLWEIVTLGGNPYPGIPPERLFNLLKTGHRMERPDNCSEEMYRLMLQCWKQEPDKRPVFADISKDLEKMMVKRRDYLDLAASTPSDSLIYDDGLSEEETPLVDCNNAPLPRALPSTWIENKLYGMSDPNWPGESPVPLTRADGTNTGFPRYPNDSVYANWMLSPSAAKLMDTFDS

Sequence of DDR1 (Q08345 19-913): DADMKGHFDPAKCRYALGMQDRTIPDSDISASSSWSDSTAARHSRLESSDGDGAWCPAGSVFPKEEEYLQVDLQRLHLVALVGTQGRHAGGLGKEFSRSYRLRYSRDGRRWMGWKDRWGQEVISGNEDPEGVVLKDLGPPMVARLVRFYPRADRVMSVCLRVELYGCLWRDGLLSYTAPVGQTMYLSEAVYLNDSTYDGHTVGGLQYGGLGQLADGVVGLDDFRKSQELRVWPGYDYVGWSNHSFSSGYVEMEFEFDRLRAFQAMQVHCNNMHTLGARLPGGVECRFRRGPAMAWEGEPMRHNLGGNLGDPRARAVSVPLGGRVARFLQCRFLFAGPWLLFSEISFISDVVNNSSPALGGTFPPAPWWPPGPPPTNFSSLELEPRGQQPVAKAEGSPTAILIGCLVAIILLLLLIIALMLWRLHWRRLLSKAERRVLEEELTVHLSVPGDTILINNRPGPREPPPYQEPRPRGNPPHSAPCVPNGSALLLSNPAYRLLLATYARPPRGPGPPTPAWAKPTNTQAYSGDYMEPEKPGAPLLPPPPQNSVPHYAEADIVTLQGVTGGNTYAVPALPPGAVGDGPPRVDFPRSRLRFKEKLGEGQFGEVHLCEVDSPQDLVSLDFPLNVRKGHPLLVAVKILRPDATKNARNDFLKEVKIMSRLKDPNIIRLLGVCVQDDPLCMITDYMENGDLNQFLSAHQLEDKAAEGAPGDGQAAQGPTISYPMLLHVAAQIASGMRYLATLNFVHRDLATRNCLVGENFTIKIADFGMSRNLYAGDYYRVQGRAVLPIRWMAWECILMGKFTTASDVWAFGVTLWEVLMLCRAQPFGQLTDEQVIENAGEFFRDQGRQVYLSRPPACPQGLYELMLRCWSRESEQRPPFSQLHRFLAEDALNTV
Sequence of KDR (P35968 20-1356): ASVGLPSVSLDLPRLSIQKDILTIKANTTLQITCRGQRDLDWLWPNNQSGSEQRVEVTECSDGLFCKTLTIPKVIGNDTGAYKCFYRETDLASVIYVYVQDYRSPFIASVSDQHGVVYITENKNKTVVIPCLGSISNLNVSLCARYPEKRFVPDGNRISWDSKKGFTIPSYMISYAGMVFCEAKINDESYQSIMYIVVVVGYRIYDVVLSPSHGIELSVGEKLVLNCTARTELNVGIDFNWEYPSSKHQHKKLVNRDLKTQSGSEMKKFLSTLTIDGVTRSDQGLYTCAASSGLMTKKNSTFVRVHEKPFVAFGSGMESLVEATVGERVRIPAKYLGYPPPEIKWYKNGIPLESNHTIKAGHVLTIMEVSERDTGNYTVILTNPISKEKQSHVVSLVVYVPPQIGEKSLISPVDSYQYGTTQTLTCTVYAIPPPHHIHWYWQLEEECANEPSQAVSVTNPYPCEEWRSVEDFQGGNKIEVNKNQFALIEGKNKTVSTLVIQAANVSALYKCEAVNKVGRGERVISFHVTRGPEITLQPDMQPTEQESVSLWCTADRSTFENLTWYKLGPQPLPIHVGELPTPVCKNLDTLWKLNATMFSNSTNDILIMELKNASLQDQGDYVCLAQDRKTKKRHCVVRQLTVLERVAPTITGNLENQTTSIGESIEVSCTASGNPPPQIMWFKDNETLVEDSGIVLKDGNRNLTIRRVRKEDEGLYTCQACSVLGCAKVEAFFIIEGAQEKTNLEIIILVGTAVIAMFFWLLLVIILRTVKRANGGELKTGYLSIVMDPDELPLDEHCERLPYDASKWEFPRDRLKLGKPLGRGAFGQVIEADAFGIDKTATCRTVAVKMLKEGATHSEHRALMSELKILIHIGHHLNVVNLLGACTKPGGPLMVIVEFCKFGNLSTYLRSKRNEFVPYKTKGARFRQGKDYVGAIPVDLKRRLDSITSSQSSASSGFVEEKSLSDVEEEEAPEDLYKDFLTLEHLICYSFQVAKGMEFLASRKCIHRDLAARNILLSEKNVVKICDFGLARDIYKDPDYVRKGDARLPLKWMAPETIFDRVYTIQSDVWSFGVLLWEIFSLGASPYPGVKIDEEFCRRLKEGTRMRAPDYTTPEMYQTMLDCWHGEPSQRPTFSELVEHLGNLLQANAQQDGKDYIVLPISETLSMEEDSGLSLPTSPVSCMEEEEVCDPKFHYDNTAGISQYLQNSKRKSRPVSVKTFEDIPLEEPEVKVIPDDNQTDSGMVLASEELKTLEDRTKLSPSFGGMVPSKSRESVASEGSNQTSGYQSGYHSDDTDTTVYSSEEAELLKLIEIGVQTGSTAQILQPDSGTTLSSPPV
Sequence of ABL (P00519 whole entry): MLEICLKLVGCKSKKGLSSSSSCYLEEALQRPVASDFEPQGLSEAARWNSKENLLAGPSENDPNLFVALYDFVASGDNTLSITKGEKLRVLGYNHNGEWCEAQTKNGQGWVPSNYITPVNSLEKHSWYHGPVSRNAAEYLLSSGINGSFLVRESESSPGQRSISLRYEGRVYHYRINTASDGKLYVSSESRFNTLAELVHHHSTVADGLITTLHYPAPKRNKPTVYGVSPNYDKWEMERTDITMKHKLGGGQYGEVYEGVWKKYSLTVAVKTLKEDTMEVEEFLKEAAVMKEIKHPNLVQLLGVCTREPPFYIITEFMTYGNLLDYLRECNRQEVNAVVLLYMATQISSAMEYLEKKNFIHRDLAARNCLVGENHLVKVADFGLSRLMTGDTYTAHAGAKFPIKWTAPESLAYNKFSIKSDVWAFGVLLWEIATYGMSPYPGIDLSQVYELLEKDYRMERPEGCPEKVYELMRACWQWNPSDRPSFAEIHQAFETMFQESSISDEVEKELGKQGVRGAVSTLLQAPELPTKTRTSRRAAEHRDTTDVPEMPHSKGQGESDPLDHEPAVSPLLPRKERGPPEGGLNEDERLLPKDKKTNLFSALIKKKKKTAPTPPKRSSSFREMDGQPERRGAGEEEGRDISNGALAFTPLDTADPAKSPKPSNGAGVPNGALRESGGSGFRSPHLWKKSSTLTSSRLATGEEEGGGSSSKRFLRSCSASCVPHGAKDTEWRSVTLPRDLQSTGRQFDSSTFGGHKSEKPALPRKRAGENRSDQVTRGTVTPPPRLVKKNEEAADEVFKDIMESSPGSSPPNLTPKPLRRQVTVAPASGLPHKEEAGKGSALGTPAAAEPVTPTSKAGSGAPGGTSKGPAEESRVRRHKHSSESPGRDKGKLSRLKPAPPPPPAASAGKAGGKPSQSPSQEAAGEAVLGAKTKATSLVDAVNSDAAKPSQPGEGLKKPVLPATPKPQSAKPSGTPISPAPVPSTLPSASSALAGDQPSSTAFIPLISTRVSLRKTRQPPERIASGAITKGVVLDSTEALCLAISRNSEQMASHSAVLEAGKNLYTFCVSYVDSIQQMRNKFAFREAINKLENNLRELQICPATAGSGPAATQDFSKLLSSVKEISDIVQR

| Structure (SMILES) | IC50 (DDR1) [nM] | inhibition at 0.1 µM (KDR) [%] | IC50 (DDR2) [nM] | other results |
| --- | --- | --- | --- | --- |
| O=C(Nc1cccc(C(F)(F)F)c1)c1ccc(C2CC2)c(-c2ccc3nc(Nc4cnn(C5CC5)c4)ncc3c2)c1 [Compound 36, 4-Cyclopropyl-3-(2-((1-cyclopropyl-1H-pyrazol-4-yl)amino)quinazolin-6-yl)-N-(3-(trifluoromethyl)phenyl)benzamide] | 16 | 100 |  | inhibition at 0.1 µM (Flt-3; read-out: Flt-3 inhibition@100 nmol/L): 0%; KDR inhibition ratio (KDR; 10 nmol/L): over 50%; ABL inhibition ratio (ABL): over 50%; inhibition of DDR2 phosphorylation [1]: high inhibitory activity |
| Cc1ccc(C(C)NC(=O)c2cccc(C(F)(F)F)c2)cc1-c1ccc2nc(Nc3cnn(C4CC4)c3)ncc2c1 (stereo not drawn) [Compound 43, N-(1-(3-(2-((1-Cyclopropyl-1H-pyrazol-4-yl)amino)quinazolin-6-yl)-4-methylphenyl)ethyl)-3-(trifluoromethyl)benzamide] |  | 26.9 | 4.3 ± 1 |  |
| COC(=O)c1ccc2c(c1)NC(=O)/C2=C(\Nc1ccc(N(C)C(=O)CN2CCN(C)CC2)cc1)c1ccccc1 [nintedanib] |  |  |  | weight of mice at the end of the treatment ([2]; 60 mg/kg once daily): 24.54 ± 2.09 g; weight recovery ratio ([2]; BLM mice, 60 mg/kg): 12.93%; Masson score ([2]; BLM mice, 60 mg/kg, vehicle 2.67 ± 0.57, scale 1–4): 1.89 ± 0.55 |
| Cc1ccc(C(=O)Nc2cccc(C(F)(F)F)c2)cc1-c1ccc2cn[nH]c2c1 [Compound 7, 3-(1H-Indazol-6-yl)-4-methyl-N-(3-(trifluoromethyl)phenyl)benzamide] | 9.74 |  |  |  |
| Cc1ccc(NC(=O)C(C)c2cccc(C(F)(F)F)c2)cc1-c1ccc2nc(Nc3cnn(C)c3)ncc2c1 (stereo not drawn) [Compound 39, N-(4-Methyl-3-(2-((1-methyl-1H-pyrazol-4-yl)amino)quinazolin-6-yl)phenyl)-2-(3-(trifluoromethyl)phenyl)propanamide] |  | 70.2 |  |  |

Further lines, with some results ahead:

| IC50 (DDR1) [nM] | inhibition at 0.1 µM (KDR) [%] | IC50 (DDR2) [nM] | Structure (SMILES) | other results |
| --- | --- | --- | --- | --- |
|  | 94 |  | Cc1ccc(C(=O)NCc2cccc(C(F)(F)F)c2)cc1-c1ccc2nc(Nc3cnn(C)c3)ncc2c1 [Compound 38, 4-Methyl-3-(2-((1-methyl-1H-pyrazol-4-yl)amino)quinazolin-6-yl)-N-(3-(trifluoromethyl)benzyl)benzamide] |  |
| 13.8 |  | 2.8 ± 0.5 | Cc1ccc(C(=O)Nc2cccc(C(F)(F)F)c2)cc1-c1ccc2nc(Nc3cnn(C4CC4)c3)ncc2c1 [Compound 24, 3-(2-((1-Cyclopropyl-1H-pyrazol-4-yl)amino)quinazolin-6-yl)-4-methyl-N-(3-(trifluoromethyl)phenyl)benzamide] | inhibition of DDR2 phosphorylation [1]: high inhibitory activity |
|  |  | 2.8 ± 0.2 | Cc1ccc(C(=O)Nc2cc(CN3CCCN(C)CC3)cc(C(F)(F)F)c2)cc1-c1ccc2nc(Nc3cnn(C)c3)ncc2c1 [Compound 30, 4-Methyl-N-(3-((4-methyl-1,4-diazepan-1-yl)methyl)-5-(trifluoromethyl)phenyl)-3-(2-((1-methyl-1H-pyrazol-4-yl)amino)quinazolin-6-yl)benzamide] | inhibition at 0.01 µM (RET): 93.2%; inhibition at 0.01 µM (Flt-3): 97% |
|  |  | 2.9 ± 0.2 | Cc1ccc(C(=O)Nc2cc(CN3C[C@H]4CC[C@@H](C3)N4C)cc(C(F)(F)F)c2)cc1-c1ccc2nc(Nc3cnn(C)c3)ncc2c1 [Compound 31, 4-Methyl-3-(2-((1-methyl-1H-pyrazol-4-yl)amino)quinazolin-6-yl)-N-(3-(((1R,5S)-8-methyl-3,8-diazabicyclo[3.2.1]octan-3-yl)methyl)-5-(trifluoromethyl)phenyl)benzamide] | inhibition at 0.01 µM (RET): 95%; inhibition at 0.01 µM (Flt-3): 96% |
|  | 89.3 |  | Cc1ccc(NC(=O)Nc2cccc(C(F)(F)F)c2)cc1-c1ccc2nc(Nc3cnn(C)c3)ncc2c1 [Compound 37, 1-(4-Methyl-3-(2-((1-methyl-1H-pyrazol-4-yl)amino)quinazolin-6-yl)phenyl)-3-(3-(trifluoromethyl)phenyl)urea] |  |
